# Ends that are not written are not given here.
# How the values were obtained:
# monoamine oxidases = conditions: used in the treatment of clinical depression; cited from earlier work
# Sir2Tm = Sir2Tm (Thermotoga maritima, UniProt Q9WYW0); assay: HPLC deacetylation assay, Sir2Tm; type: biochemical, bacterial; conditions: pH 8.0, 37°C
# How it was run: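 Enzyme addition at 37°C started the reaction; Sir2Tm was refolded from inclusion bodies, ~90% pure. Aliquots at 0, 5, 10, 20 min were acid-quenched, urea-treated, ultrafiltered and resolved by C18 reverse-phase HPLC; integrated peak areas gave rate constants.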
# SIRT1 = molecular target: T1, SIRT1 (Homo sapiens, UniProt Q96EB6); assay: HPLC deacetylation assay, SIRT1; type: biochemical; conditions: 0.07 μM (1U) SIRT1, 500 μM NAD, peptide 0–500 μM, pH 8.0, 37°C, 0–20 min, at least duplicate
# T1 sequence (Q96EB6 1-747): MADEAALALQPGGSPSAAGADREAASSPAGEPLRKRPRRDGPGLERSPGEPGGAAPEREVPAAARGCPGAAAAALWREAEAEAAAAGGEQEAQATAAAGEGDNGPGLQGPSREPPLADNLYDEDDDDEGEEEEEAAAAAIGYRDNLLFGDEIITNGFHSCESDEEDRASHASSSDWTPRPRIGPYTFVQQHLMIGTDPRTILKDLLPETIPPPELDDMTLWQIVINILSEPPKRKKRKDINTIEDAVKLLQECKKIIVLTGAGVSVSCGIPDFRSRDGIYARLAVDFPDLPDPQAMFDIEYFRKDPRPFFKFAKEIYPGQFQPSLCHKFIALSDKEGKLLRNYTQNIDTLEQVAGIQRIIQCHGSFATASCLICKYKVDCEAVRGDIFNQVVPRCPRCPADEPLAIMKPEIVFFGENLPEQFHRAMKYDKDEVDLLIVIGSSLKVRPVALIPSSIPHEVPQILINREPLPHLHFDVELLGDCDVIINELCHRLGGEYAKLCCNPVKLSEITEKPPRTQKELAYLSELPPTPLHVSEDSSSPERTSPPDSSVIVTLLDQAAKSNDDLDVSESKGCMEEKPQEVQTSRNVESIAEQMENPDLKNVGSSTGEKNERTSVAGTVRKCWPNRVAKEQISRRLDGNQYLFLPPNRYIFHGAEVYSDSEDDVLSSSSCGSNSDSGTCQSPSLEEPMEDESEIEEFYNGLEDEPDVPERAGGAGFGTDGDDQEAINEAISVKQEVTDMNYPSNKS
# sirtuins = assay: Turnover of biotin-NAD as NAD alternate substrate; type: biochemical; conditions: 6-biotin-17-NAD; Supplemental Figure S12
# Chain of Sir2Tm (Q9WYW0 whole entry): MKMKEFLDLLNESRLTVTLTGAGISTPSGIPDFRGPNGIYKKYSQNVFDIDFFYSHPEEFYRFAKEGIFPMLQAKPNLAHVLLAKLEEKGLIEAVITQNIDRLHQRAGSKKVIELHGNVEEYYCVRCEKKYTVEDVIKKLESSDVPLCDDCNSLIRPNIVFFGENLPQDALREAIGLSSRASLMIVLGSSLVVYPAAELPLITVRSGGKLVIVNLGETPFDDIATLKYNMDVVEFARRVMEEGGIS
compound,measurement,setting,value
NNCCc1ccccc1 [phenethylhydrazine],monoamine oxidase inhibition,monoamine oxidases,well-established inhibitor of monoamine oxidases
"K382KAc: corresponding natural acetylated substrate, p53 (372–389) peptide containing acetyl-lysine at 382 (KKGQSTSRHKK(Ac)LMFKTEG; UniProt P04637 372-389, looked up, fragment)",deacetylation rate (apparent kcat),"Sir2Tm; 0.3–0.15 μM Sir2Tm, 500 μM NAD, peptide 0–500 μM, 0–20 min, HPLC, at least duplicate",0.18 ± 0.025 s⁻¹
same,Km,"Sir2Tm; steady-state kinetics, Sir2Tm, 0.5 mM NAD, p53 (372–389) peptides",71.8 ± 24.5 µM
same,deacetylation rate (apparent kcat),SIRT1,0.205 ± 0.012 s⁻¹
6-biotin-17-NAD,use as NAD alternate substrate by sirtuins,sirtuins,can be turned over by sirtuins as an NAD alternate substrate
